# pIC50: −log10 of the molar value. Calls of active or inactive are those of the source. The rule behind the calls is not given here.
# Key:
# [1] = biological target: T1, Protein deacetylase HDAC6 (Homo sapiens, UniProt Q9UBN7); assay: Inhibition of recombinant N-terminal GST-tagged human HDAC6 (1 to 1215 residues) expressed in Baculovirus infected insect cells using RHKK-Ac as substrate by fluorimetric assay
# T1 sequence (Q9UBN7 whole entry): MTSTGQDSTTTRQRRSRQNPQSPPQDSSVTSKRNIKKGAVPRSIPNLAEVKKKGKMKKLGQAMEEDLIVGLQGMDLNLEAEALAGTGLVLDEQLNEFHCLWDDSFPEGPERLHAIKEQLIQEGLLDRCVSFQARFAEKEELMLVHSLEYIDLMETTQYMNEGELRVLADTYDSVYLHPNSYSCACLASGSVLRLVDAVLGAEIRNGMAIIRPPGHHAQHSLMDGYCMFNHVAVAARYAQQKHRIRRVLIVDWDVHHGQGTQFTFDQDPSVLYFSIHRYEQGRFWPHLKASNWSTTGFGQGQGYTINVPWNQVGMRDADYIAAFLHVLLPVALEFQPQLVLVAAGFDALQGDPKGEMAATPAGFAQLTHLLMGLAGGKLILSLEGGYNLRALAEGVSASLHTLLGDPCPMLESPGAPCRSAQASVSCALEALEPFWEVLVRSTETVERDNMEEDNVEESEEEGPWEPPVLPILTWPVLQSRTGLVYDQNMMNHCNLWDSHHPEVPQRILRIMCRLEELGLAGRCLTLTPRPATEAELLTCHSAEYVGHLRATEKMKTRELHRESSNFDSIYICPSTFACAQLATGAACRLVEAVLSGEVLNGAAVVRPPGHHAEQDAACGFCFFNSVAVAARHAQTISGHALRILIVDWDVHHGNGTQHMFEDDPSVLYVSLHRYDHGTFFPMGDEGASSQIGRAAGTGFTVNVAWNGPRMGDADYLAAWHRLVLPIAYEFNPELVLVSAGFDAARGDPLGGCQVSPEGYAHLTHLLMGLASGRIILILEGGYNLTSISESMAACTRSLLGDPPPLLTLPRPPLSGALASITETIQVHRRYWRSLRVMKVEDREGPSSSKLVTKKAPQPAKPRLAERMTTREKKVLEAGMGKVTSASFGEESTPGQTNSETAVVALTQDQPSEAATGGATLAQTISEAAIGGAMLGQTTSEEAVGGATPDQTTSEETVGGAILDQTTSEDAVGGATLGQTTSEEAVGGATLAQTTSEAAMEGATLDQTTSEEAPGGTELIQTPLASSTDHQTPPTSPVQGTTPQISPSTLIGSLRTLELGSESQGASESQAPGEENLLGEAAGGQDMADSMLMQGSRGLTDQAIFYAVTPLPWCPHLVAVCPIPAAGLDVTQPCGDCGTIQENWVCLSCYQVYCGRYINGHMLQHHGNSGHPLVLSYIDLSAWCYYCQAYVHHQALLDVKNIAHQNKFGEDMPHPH
# Kasumi 1 [2] = assay: Antiproliferative activity against human Kasumi-1 cells after 72 hrs by resazurin dye-based assay; type: functional, cell-based; details: Kasumi 1, 72 h
# Outline: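 KASUMI-1 cells incubated with compounds for 72 hr; viability read with resazurin reagent. IC50 taken as the mean of three experiments, each run in duplicate.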
# Histone deacetylase 11 = biological target: T2, Histone deacetylase 11 (Homo sapiens, UniProt Q96DB2); assay: Inhibition of recombinant C-terminal His-tagged human HDAC11 (1 to 347 residues) expressed in Baculovirus infected insect cells using RHKK-Ac as substrate by fluorimetric assay
# T2 sequence (Q96DB2 whole entry): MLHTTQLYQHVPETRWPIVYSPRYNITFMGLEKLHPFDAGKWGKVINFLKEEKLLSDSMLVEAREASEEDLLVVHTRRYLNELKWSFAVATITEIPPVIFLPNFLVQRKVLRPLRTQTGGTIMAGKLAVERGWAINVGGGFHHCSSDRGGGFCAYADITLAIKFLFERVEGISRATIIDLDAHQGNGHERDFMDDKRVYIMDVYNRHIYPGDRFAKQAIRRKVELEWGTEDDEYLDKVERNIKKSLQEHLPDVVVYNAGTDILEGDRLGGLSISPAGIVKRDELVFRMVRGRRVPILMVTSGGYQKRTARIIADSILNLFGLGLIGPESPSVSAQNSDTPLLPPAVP
# [3] = biological target: Histone deacetylase 3/Nuclear receptor corepressor 2 (HDAC3/NCoR2) (Homo sapiens, UniProt O15379); type: cell-based
# Chain of Histone deacetylase 3/Nuclear receptor corepressor 2 (HDAC3/NCoR2) (O15379 whole entry): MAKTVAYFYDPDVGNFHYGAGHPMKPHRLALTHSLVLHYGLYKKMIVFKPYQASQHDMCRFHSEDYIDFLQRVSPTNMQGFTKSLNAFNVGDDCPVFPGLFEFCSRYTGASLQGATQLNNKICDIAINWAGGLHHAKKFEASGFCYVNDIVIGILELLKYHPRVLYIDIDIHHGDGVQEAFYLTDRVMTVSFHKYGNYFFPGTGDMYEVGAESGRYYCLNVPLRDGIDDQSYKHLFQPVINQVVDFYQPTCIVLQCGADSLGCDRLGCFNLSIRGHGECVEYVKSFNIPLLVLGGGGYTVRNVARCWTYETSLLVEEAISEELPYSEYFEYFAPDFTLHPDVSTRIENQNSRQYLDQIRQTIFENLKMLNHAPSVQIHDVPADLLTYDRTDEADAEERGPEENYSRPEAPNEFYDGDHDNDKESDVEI
# Chain of Histone deacetylase 3/Nuclear receptor corepressor 2 (HDAC3/NCoR2) (Q9Y618 whole entry, further chain): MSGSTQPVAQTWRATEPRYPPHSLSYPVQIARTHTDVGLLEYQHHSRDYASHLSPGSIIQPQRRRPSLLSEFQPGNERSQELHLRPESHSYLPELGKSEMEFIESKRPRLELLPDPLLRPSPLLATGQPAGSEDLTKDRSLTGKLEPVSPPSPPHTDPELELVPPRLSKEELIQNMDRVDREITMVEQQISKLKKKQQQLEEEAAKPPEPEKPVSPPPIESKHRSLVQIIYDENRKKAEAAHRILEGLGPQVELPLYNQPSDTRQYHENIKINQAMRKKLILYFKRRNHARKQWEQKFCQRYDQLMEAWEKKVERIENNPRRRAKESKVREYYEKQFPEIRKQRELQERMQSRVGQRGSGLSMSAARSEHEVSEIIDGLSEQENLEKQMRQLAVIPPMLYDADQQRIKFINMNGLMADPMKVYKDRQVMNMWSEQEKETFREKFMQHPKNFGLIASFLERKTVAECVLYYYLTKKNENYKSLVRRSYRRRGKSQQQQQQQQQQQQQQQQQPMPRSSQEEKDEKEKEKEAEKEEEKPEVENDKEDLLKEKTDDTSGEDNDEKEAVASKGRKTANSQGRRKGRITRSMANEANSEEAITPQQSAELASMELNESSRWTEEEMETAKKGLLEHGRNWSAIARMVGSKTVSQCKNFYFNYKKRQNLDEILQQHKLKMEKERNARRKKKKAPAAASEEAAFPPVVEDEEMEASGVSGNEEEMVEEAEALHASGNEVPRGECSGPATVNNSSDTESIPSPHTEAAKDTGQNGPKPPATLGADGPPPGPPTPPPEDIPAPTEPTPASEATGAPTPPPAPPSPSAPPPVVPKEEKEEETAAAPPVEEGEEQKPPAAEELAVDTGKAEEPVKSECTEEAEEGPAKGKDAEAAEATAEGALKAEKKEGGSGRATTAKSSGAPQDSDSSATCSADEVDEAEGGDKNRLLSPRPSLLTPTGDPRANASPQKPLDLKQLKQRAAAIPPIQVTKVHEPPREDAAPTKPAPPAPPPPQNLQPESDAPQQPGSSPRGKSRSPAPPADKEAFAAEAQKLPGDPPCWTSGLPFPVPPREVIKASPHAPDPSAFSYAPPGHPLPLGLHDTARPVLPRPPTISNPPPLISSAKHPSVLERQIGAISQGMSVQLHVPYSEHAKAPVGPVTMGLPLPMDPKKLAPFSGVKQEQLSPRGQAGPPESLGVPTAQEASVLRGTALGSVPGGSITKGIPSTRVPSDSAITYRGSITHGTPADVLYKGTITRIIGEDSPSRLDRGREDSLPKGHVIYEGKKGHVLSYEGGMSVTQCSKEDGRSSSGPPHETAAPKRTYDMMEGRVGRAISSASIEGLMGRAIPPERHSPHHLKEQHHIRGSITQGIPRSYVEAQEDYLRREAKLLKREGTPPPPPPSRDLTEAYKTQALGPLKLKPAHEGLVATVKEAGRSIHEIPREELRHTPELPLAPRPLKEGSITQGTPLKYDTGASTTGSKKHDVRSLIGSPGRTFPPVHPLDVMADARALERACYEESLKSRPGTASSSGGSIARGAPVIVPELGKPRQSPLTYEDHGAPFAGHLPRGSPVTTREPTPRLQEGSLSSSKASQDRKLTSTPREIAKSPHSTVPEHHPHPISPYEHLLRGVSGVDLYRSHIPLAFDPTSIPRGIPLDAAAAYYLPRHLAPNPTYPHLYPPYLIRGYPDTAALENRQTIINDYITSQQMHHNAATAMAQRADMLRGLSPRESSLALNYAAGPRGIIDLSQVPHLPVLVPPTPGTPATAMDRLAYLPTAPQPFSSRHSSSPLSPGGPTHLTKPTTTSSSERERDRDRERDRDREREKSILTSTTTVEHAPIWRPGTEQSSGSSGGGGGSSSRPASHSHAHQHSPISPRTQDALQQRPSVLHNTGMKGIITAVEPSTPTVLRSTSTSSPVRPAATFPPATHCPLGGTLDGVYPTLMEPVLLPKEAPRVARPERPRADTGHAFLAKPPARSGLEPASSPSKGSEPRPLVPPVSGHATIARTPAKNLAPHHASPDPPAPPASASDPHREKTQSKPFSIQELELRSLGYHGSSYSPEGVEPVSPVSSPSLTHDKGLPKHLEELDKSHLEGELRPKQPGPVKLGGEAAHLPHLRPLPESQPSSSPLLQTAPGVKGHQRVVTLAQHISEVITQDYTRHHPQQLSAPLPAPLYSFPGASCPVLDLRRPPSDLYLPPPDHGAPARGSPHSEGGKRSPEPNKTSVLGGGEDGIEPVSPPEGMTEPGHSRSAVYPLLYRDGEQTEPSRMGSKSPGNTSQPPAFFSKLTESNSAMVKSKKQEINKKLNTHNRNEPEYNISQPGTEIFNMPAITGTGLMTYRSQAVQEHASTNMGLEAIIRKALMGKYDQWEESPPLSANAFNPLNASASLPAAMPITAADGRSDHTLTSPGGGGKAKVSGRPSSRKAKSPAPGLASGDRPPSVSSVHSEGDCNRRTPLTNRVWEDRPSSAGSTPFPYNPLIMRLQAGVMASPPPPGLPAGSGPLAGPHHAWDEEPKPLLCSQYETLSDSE
# [4] = Drug uptake in zebrafish embryo vasculature at 1 to 20 uM administered from 24 to 50 hrs post fertilization for 24 hrs and measured after 72 hrs by fluorescence microscopic analysis; type: ADME, Danio rerio; details: in vivo
# Outline: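 Zebrafish embryos treated with 1, 10 or 20 µM from 24–50 hpf, with 0 µM controls; trunk and tail imaged at 72 hpf by fluorescence microscopy (λex 480 nm, λem 517 nm).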
# Histone deacetylase 2 = Histone deacetylase 2 (Homo sapiens, UniProt Q92769); assay: Inhibition of recombinant full length C-terminal GST-tagged human HDAC2 (1 to 488 residues) expressed in insect cells using RHK-K(Ac)-AMC as substrate by fluorimetric assay
# Chain of Histone deacetylase 2 (Q92769 whole entry, the tested form may be a part): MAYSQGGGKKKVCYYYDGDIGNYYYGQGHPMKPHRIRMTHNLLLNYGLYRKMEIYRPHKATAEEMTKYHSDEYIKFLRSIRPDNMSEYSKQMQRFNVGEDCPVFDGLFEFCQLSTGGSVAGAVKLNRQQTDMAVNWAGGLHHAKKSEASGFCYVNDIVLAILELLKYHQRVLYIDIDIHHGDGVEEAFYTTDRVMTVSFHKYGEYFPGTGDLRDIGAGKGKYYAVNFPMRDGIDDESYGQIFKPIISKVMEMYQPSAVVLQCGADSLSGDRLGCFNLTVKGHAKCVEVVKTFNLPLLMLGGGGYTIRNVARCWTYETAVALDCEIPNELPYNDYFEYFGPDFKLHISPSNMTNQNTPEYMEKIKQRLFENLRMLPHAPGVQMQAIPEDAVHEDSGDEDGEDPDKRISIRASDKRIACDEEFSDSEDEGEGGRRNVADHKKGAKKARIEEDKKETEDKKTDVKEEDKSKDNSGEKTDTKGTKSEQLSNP
# Histone deacetylase 8 = biological target: T3, Histone deacetylase 8 (Homo sapiens, UniProt Q9BY41); assay: Inhibition of recombinant C-terminal His-tagged human HDAC8 (1 to 377 residues) expressed in Baculovirus infected insect cells using RHK-K(Ac)-AMC as substrate by fluorimetric assay
# T3 sequence (Q9BY41 whole entry): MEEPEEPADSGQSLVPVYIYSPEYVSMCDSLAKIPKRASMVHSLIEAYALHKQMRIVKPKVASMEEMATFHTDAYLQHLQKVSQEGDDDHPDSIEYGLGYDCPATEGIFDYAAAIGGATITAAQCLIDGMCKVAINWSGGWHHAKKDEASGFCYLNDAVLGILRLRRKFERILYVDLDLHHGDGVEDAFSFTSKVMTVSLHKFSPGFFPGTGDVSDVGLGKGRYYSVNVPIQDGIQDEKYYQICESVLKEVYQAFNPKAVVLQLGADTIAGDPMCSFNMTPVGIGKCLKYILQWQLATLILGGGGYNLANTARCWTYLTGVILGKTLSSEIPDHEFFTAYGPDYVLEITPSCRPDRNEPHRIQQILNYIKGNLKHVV
# Homo sapiens = organism: Homo sapiens; assay: Selectivity ratio of IC50 for recombinant C-terminal His-tagged human HDAC5 (656 to 1122 residues) to IC50 for recombinant N-terminal GST-tagged human HDAC6 (1 to 1215 residues)
# Histone deacetylase 4 = Histone deacetylase 4 (Homo sapiens, UniProt P56524); assay: Inhibition of recombinant N-terminal GST-tagged /C-terminal His-tagged human HDAC4 (627 to 1084 residues) expressed in Baculovirus infected insect cells using Boc-Lys(trifluoroacetyl)-AMC as substrate by fluorimetric assay
# Chain of Histone deacetylase 4 (P56524 whole entry, the tested form may be a part): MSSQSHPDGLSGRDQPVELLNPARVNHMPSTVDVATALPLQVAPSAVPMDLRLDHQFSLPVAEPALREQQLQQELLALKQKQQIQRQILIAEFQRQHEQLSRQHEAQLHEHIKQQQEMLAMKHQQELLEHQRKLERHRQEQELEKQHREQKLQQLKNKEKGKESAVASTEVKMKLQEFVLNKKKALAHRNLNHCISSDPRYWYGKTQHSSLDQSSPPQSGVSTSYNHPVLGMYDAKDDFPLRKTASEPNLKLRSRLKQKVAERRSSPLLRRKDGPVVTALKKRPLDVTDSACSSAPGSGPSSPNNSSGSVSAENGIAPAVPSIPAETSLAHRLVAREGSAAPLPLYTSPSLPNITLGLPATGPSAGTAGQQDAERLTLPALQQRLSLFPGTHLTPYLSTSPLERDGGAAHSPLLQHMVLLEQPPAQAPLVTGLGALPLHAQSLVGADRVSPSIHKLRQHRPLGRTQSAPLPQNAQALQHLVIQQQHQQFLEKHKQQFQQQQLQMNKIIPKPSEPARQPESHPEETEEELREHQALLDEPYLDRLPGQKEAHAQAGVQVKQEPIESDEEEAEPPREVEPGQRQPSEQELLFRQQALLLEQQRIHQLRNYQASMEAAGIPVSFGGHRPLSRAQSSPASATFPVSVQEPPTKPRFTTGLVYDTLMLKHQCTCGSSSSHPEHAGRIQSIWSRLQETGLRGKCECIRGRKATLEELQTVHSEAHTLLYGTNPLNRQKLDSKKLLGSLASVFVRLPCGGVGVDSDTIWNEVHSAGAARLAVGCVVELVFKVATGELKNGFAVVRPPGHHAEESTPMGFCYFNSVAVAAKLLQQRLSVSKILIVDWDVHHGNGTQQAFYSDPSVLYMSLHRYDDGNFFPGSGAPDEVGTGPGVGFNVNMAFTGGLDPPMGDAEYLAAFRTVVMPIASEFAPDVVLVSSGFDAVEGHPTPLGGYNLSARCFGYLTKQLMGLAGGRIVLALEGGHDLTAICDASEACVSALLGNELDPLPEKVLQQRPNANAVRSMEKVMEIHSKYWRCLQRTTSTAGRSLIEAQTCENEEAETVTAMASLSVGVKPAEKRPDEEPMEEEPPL
# A549 = assay: Induction of morphological changes in human A549 cells assessed as increase in protrusions of the membrane at 10 uM after 20 mins by naphthalimide/Lysotracker Deep Red dye-based inverted light fluorescence confocal microscopic analysis; type: functional, cell-based
# Outline: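 A549 cells exposed to compound at 10 µM for 20 minutes, then imaged by confocal microscopy (λex 405 nm, λem 460–560 nm); membrane protrusions (blebbing) recorded.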
# Kasumi 1 [5] = assay: Potency index, ratio of scriptaid IC50 to test compound IC50 for human Kasumi-1 cells; type: functional
pIC50 [1],pIC50 (Histone deacetylase 11),pIC50 [3],Drug uptake [4],pIC50 (Histone deacetylase 2),pIC50 (Histone deacetylase 8),Ratio IC50 (Homo sapiens),pIC50 (Histone deacetylase 4),SMILES,pIC50 (Kasumi 1 [2]),Activity (A549),Ratio IC50 (Kasumi 1 [5])
8.46,6.82,6.44,Active,6.07,5.61,970,5.26,O=C(CCCCCN1C(=O)c2cccc3c(NCc4ccccc4)ccc(c23)C1=O)NO,6.44,Active,
8.32,7.10,6.96,Active,6.38,5.82,1100,< 5.00,CCCNc1ccc2c3c(cccc13)C(=O)N(CCCCCC(=O)NO)C2=O,7.02,,5
